Experimental data reported in ChEMBL document CHEMBL3227917, “Structure-activity relationships of dimeric Catharanthus alkaloids. 2. Experimental antitumor activities of N-substituted deacetylvinblastine amide (vindesine) sulfates” (J Med Chem, 1979).

Legend:
[1] = Antitumor activity against mouse Gardner lymphosarcoma allografted in C3H mouse assessed as tumor growth inhibition at 0.05 mg/kg, ip administered daily for 8 to 10 days; type: functional; conditions: route intraperitoneal, read-out: TGI
Outline: (§1)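 Gardner lymphosarcoma in C3H mice; sulfate salts unless noted, given ip daily for 8–10 days, treatment starting 8 days after tumor implantation. Tumor growth inhibition scored as –, 0–25%; +, 26–50%; ++, 51–75%; +++, 76–100%; T, lethal to ≥5 of 10 animals per group. Average of one or more tests.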

Mus musculus [2] = assay: Toxicity in C3H mouse allografted with mouse Gardner lymphosarcoma assessed as lethality at 0.20 mg/kg, ip administered daily for 8 to 10 days; type: organism-based; parameters: dose 0.2 mg/kg, route intraperitoneal; conditions: in vivo, 0.2 mg/kg
Outline: (§2)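 Tumor-bearing mice given sulfate salts ip daily for 8–10 days; values are the average of one or more tests. Toxic means lethal to ≥5 of 10 animals per group.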

Mus musculus [3] = assay: Toxicity in C3H mouse allografted with mouse Gardner lymphosarcoma assessed as lethality at 0.40 mg/kg, ip administered daily for 8 to 10 days; type: organism-based; parameters: dose 0.4 mg/kg, route intraperitoneal; conditions: in vivo, 0.4 mg/kg; outline: as §2
[4] = Antitumor activity against mouse Gardner lymphosarcoma allografted in C3H mouse assessed as tumor growth inhibition at 0.10 mg/kg, ip administered daily for 8 to 10 days; type: functional; conditions: route intraperitoneal, read-out: TGI; outline: as §1
[5] = Antitumor activity against mouse Gardner lymphosarcoma allografted in C3H mouse assessed as tumor growth inhibition at 0.20 mg/kg, ip administered daily for 8 to 10 days; type: functional; conditions: route intraperitoneal, read-out: TGI; outline: as §1
B16 [6] = assay: Antitumor activity against mouse B16 cells allografted in C57BL/6 mouse assessed as prolongation of host survival at 0.90 mg/kg, ip administered on days 1,5 and 9; type: functional; conditions: route intraperitoneal
Outline: (§3)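 B16 melanoma cells (10⁶ inoculum) implanted ip in C57BL/6 mice; groups of 10. Sulfate salts unless noted, given ip on days 1, 5 and 9. Single test. Survival prolongation is expressed as percent versus controls, with survivors counted on day 60. Toxic means deaths of ≥5 of 10 animals before the first control death.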

[7] = Antitumor activity against mouse Gardner lymphosarcoma allografted in C3H mouse assessed as tumor growth inhibition at 0.40 mg/kg, ip administered daily for 8 to 10 days; type: functional; conditions: route intraperitoneal, read-out: TGI; outline: as §1
[8] = Antitumor activity against mouse Gardner lymphosarcoma allografted in C3H mouse assessed as tumor growth inhibition at 0.30 mg/kg, ip administered daily for 8 to 10 days; type: functional; conditions: route intraperitoneal, read-out: TGI; outline: as §1
B16 [9] = assay: Antitumor activity against mouse B16 cells allografted in C57BL/6 mouse assessed as prolongation of host survival at 0.60 mg/kg, ip administered on days 1,5 and 9; type: functional; conditions: route intraperitoneal; outline: as §3
Mus musculus [10] = assay: Toxicity in C57BL/6 mouse allografted with mouse B16 cells assessed as animal death at 1.20 mg/kg, ip administered on days 1,5 and 9; type: organism-based; parameters: dose 1.2 mg/kg, route intraperitoneal; conditions: in vivo, 1.2 mg/kg; outline: as §3
CHO [11] = assay: Mitotic arrest in CHO cells assessed as increase in cell accumulation at 0.2 ug/ml; type: functional, Cricetulus griseus
Outline: (§4)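 Chinese hamster ovary cells in tissue culture, scored for mitotic arrest as increase in cells in mitotic arrest over control: +++, 40–50%; ++, 15–40%; +, 10–15%; ±, 7–10%; –, 3–7%. Cytotoxicity noted separately.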

P388/VCR [12] = assay: Antitumor activity against mouse P388/VCR cells allografted in B6D2F1 mouse assessed as increase in host lifespan at 1.20 mg/kg, ip administered on days 1, 5 and 9; type: functional; conditions: dose 1.2 mg/kg; route intraperitoneal
Outline: (§5)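 P388/VCR leukemia in groups of 10 B6D2F1 mice, run at Lilly using the cell strain received from NCI. Sulfate salts given ip on days 1, 5 and 9. Read-out is percent increase in lifespan.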

P388/VCR [13] = assay: Antitumor activity against mouse P388/VCR cells allografted in B6D2F1 mouse assessed as increase in host lifespan at 0.60 mg/kg, ip administered on days 1, 5 and 9; type: functional; conditions: dose 0.6 mg/kg; route intraperitoneal; outline: as §5
CHO [14] = assay: Mitotic arrest in CHO cells assessed as increase in cell accumulation at 0.002 ug/ml; type: functional, Cricetulus griseus; outline: as §4
P388/VCR [15] = assay: Antitumor activity against mouse P388/VCR cells allografted in B6D2F1 mouse assessed as increase in host lifespan at 0.90 mg/kg, ip administered on days 1, 5 and 9; type: functional; conditions: dose 0.9 mg/kg; route intraperitoneal; outline: as §5
CHO [16] = assay: Mitotic arrest in CHO cells assessed as increase in cell accumulation at 0.02 ug/ml; type: functional, Cricetulus griseus; outline: as §4
Mus musculus [17] = assay: Toxicity in C3H mouse allografted with mouse Gardner lymphosarcoma assessed as lethality at 0.5 mg/kg, ip administered daily for 8 to 10 days; type: organism-based; parameters: dose 0.5 mg/kg, route intraperitoneal; conditions: in vivo; outline: as §2
[18] = Antitumor activity against mouse P1534 cells allografted in DBA2 mouse assessed as tumor growth inhibition at 0.20 mg/kg, ip administered daily for 8 to 10 days; type: functional; conditions: route intraperitoneal, read-out: TGI
Outline: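 P1534(J) leukemia implanted sc in DBA2 mice; sulfate salts dosed ip daily for 8–10 days. Growth inhibition scored –, 0–25%; +, 26–50%; ++, 51–75%; +++, 76–100%; T, lethal to ≥5 of 10 animals per group. Average of one or more tests.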

[19] = Antitumor activity against mouse Gardner lymphosarcoma allografted in C3H mouse assessed as tumor growth inhibition at 0.5 mg/kg, ip administered daily for 8 to 10 days; type: functional; conditions: route intraperitoneal, read-out: TGI; outline: as §1
[20] = Antitumor activity against mouse Gardner lymphosarcoma allografted in C3H mouse assessed as tumor growth inhibition at 0.125 mg/kg, ip administered daily for 8 to 10 days; type: functional; conditions: route intraperitoneal, read-out: TGI; outline: as §1
[21] = Antitumor activity against mouse Gardner lymphosarcoma allografted in C3H mouse assessed as tumor growth inhibition at 0.25 mg/kg, ip administered daily for 8 to 10 days; type: functional; conditions: route intraperitoneal, read-out: TGI; outline: as §1

Row | SMILES | Activity (Mus musculus [3]) | inhibition in vivo at 0.1 mg/kg [4] [%] | inhibition in vivo at 0.2 mg/kg [5] [%] | survival at 0.9 mg/kg (B16 [6]) [%] | survival at 0.6 mg/kg (B16 [9]) [%] | Activity (Mus musculus [10]) | other results
1 | C=CC(=O)OCCNC(=O)[C@@]1(O)[C@H](O)[C@]2(CC)C=CCN3CC[C@@]4(c5cc([C@@]6(C(=O)OC)C[C@@H]7CN(CCc8c6[nH]c6ccccc86)C[C@](O)(CC)C7)c(OC)cc5N(C)[C@@H]14)[C@@H]32 | Toxic | 76 | – | – | – | – | inhibition in vivo at 0.05 mg/kg [1]: 51%; Activity (Mus musculus [2]): Toxic
2 | CC[C@]1(O)C[C@H]2CN(CCc3c([nH]c4ccccc34)[C@@](C(=O)OC)(c3cc4c(cc3OC)N(C)[C@H]3[C@@](O)(C(=O)NCCS)[C@H](O)[C@]5(CC)C=CCN6CC[C@]43[C@@H]65)C2)C1.O=S(=O)(O)O | – | 0 | 26 | 141 | 170 | Toxic | inhibition in vivo at 0.4 mg/kg [7]: 76%; inhibition in vivo at 0.3 mg/kg [8]: 51%
3 | CC[C@]1(O)C[C@H]2CN(CCc3c([nH]c4ccccc34)[C@@](C(=O)OC)(c3cc4c(cc3OC)N(C)[C@H]3[C@@](O)(C(=O)NCCSC)[C@H](O)[C@]5(CC)C=CCN6CC[C@]43[C@@H]65)C2)C1.O=S(=O)(O)O | Toxic | 0 | 0 | 58 | 163 | Toxic | Activity (CHO [11]): 15%; Activity (P388/VCR [12]): 6%; Activity (P388/VCR [13]): 20%; Activity (CHO [14]): 3%; Activity (P388/VCR [15]): 42%; Activity (CHO [16]): 15%
4 | CC[C@]1(O)C[C@H]2CN(CCc3c([nH]c4ccccc34)[C@@](C(=O)OC)(c3cc4c(cc3OC)N(C)[C@H]3[C@@](O)(C(=O)NCCCSC)[C@H](O)[C@]5(CC)C=CCN6CC[C@]43[C@@H]65)C2)C1.O=S(=O)(O)O | Toxic | 0 | 0 | 141 | 101 | Toxic | –
5 | CC[C@]1(O)C[C@H]2CN(CCc3c([nH]c4ccccc34)[C@@](C(=O)OC)(c3cc4c(cc3OC)N(C)[C@H]3[C@@](O)(C(N)=O)[C@H](OC(C)=O)[C@]5(CC)C=CCN6CC[C@]43[C@@H]65)C2)C1.O=S(=O)(O)O | – | – | – | – | – | – | Activity (CHO [11]): 40%; Activity (CHO [14]): 3%; Activity (CHO [16]): 15%; Activity (Mus musculus [17]): Toxic
6 | CC[C@]1(O)C[C@H]2CN(CCc3c([nH]c4ccccc34)[C@@](C(=O)OC)(c3cc4c(cc3OC)N(C)[C@H]3[C@@](O)(C(=O)NC)[C@H](OC(C)=O)[C@]5(CC)C=CCN6CC[C@]43[C@@H]65)C2)C1.O=S(=O)(O)O | – | – | – | – | – | – | Activity (Mus musculus [17]): Toxic; inhibition in vivo at 0.2 mg/kg [18]: 51%
7 | CC[C@]1(O)C[C@H]2CN(CCc3c([nH]c4ccccc34)[C@@](C(=O)OC)(c3cc4c(cc3OC)N(C)[C@H]3[C@@](O)(C(=O)NCCNC(C)=O)[C@H](OC(C)=O)[C@]5(CC)C=CCN6CC[C@]43[C@@H]65)C2)C1 | – | – | – | – | – | – | inhibition in vivo at 0.5 mg/kg [19]: 76%; inhibition in vivo at 0.125 mg/kg [20]: 0%; inhibition in vivo at 0.25 mg/kg [21]: 51%
